According to ChEMBL document CHEMBL1152886, “Water-soluble prodrugs of an Aurora kinase inhibitor” (Bioorg Med Chem Lett, 2009):
≈ marks a conversion by molar mass, not a printed value.

What was measured:
[1] = Aqueous solubility at pH 3.2; type: physicochemical; conditions: aqueous solution
Procedure, shortened: (§1)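 Thermodynamic solubility from a slurry. Sonicated 20 min at room temperature, 10 min at 50 °C, then 10 min at room temperature, and agitated at least two days at room temperature. Residual solid was checked for crystallinity by polarized light microscopy. Slurry centrifuged 15,000 rpm at 20 °C for 20 min. Supernatant assayed by HPLC and its pH measured. Values are typically means of two measurements.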

[2] = Aqueous solubility at pH 2.5; type: physicochemical; conditions: aqueous solution; procedure, shortened: as §1
[3] = Chemical stability assessed as compound remaining in DMSO after 8 hrs; type: physicochemical; conditions: read-out: Stability
Procedure, shortened: (§2)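 Compound held 8 h at room temperature in DMSO or in pH 7.4 buffer. Percent remaining determined by LC/MS.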

[4] = Chemical stability assessed as compound remaining in aqueous buffer at pH 7.4 after 8 hrs; type: physicochemical; conditions: read-out: Stability; procedure, shortened: as §2
[5] = Aqueous solubility at pH 3.5; type: physicochemical; conditions: aqueous solution; procedure, shortened: as §1
[6] = Aqueous solubility at pH 7.8; type: physicochemical; conditions: aqueous solution; procedure, shortened: as §1
[7] = Half life in Sprague-Dawley rat at 5 mg/kg, iv; type: ADME, organism-based; design: dose 5 mg/kg, route intravenous; conditions: in vivo
Procedure, shortened: (§3)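 Male Sprague–Dawley rats (n = 3) dosed iv, prodrug at a dose equivalent to 5 mg/kg of parent, compared with an equivalent iv dose of parent. Plasma profiles of both prodrug and released parent were determined, giving AUC_INF and elimination half-life.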

[8] = AUC (0 to infinity) in Sprague-Dawley rat at 5 mg/kg, iv; type: ADME, organism-based; design: time infinity, dose 5 mg/kg, route intravenous; conditions: plasma; procedure, shortened: as §3
[9] = AUC (0 to infinity) in Sprague-Dawley rat at 10 mg/kg, po; type: ADME, organism-based; design: time infinity, dose 10 mg/kg, route oral; conditions: plasma
Procedure, shortened: (§4)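 Male Sprague–Dawley rats (n = 3) dosed orally, prodrug at a dose equivalent to 10 mg/kg of parent, compared with an equivalent oral dose of parent. Parent levels measured in plasma; AUC_INF derived from the plasma profile. Bioavailability is expressed with respect to the parent compound.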

[10] = Oral bioavailability in Sprague-Dawley rat at 10 mg/kg; type: ADME, organism-based; conditions: in vivo; procedure, shortened: as §4
[11] = Permeability across MDCK cells; type: ADME, cell-based, Canis lupus familiaris; conditions: dog, read-out: permeability

SMILES	solubility [1]	remaining at 8 h [3]	remaining at 8 h [4]	also measured
CC(C)C(=O)OCn1cc(CCNc2ncnc3ccsc23)s/c1=N\C(=O)Nc1cccc(Cl)c1	170 µg/mL (≈ 320 µM)			
CC(=O)OCn1cc(CCNc2ncnc3ccsc23)s/c1=N\C(=O)Nc1cccc(Cl)c1		100%	100%	solubility [2]: 120 µg/mL (≈ 239 µM)
O=C(/N=c1\sc(CCNc2ncnc3ccsc23)cn1COC(=O)CC1CCNCC1)Nc1cccc(Cl)c1		100%	100%	solubility [5]: 2500 µg/mL (≈ 4270 µM)
CC(C)(C)C(=O)OCn1cc(CCNc2ncnc3ccsc23)s/c1=N\C(=O)Nc1cccc(Cl)c1	280 µg/mL (≈ 514 µM)	100%	100%	
CNCC(=O)OCn1cc(CCNc2ncnc3ccsc23)s/c1=N\C(=O)Nc1cccc(Cl)c1		0%	0%	
O=C(/N=c1\sc(CCNc2ncnc3ccsc23)cn1COC(=O)C1CCNCC1)Nc1cccc(Cl)c1		84%	52%	
O=C(/N=c1\sc(CCNc2ncnc3ccsc23)cn1COP(=O)(O)O)Nc1cccc(Cl)c1		100%	100%	solubility [6]: 4700 µg/mL (≈ 8690 µM); half-life [7]: 0.5 h; AUC(0-inf) [8]: 1910 ng·h/mL; AUC(0-inf) [9]: 2200 ng·h/mL; bioavailability [10]: 44%; Papp [11]: < 1 ×10⁻⁶ cm/s
CS(=O)(=O)O.O=C(Nc1cccc(Cl)c1)Nc1ncc(CCNc2ncnc3ccsc23)s1 [SNS-314 MESYLATE]	14 µg/mL			half-life [7]: 2.1 h; AUC(0-inf) [8]: 2090 ng·h/mL; AUC(0-inf) [9]: 3650 ng·h/mL; bioavailability [10]: 72%
